Reference: article PMC9111184 (Current Research in Pharmacology and Drug Discovery, 2022)

Experiments:
Caco-2 cell monolayers = type: cell-based, Human; conditions: relative to cholesterol alone, 24 h
Procedure, shortened: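 Caco-2 seeded at 2–4 x 10^4 cells/cm2 on transwell inserts (0.4 μm pore) and grown 16 days into monolayers. TEER was read before and after; monolayers above […] were accepted. Test compound was added apically in DMEM together with 5 mM cholesterol, with plain DMEM basolateral. After 24 h at 37 °C, 5% CO2, both sides were sampled for RP-HPLC-DAD. Cholesterol permeation % = amount transported/initial apical amount.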

Caco-2 cells = assay: FTIR analysis of treated cells; type: cell-based, Human; conditions: phenolic compounds 1 mM, 24 h
Procedure, shortened: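 Cell suspension at ~1.2 × 10^6 cells/mL was seeded onto CaF2 windows and left overnight. Cells were then exposed 24 h to phenolic test compounds at 1 mM or another test compound at 100 μM; untreated cells served as control. FTIR spectra covered 900–3000 cm−1 at 4 cm−1 resolution, averaging 128 scans, and were normalized to Amide II. Spectra were Savitsky-Golay smoothed (eight points) and second-derivative processed; 4 replicates.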

Permeability = type: in vitro ADME; conditions: human, Caco-2
Procedure, shortened: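 Monolayers were Caco-2 grown 16 days on 0.4 μm-pore transwell inserts after seeding at 2–4 x 10^4 cells/cm2, with TEER above 250 Ω/cm2 checked before and after. Test compound in DMEM containing 5 mM cholesterol went apically and DMEM basolaterally for 24 h, 37 °C, 5% CO2. Both compartments were quantified by RP-HPLC-DAD. Papp = (dQ/dt)/(A × C0), using basolateral appearance rate, membrane area and initial concentration.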

[1] = MTT cytotoxicity on Caco-2 cell line; type: cell-based; conditions: human, Caco-2 cells
Procedure, shortened: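 MTT viability test: 2 × 10^4 cells per well, pre-incubated 48 h at 37 °C, 5% CO2. Test compound in FBS-free DMEM was added at 0.025–1 mg/mL (phenolic acids) or 0.1–1 mM (other compound) for 24 h, then MTT reagent. Absorbance was read at 595 nm minus 630 nm, and viability expressed as % of untreated control; eight replicates per concentration.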

Papp at 24 h (Permeability) [×10⁻⁶ cm/s] | Structure (SMILES) | Decrease in cholesterol permeability (Caco-2 cell monolayers) [%] | Change of bands at 965, 1081 and 1240 cm−1 (DNA bands) relative to control (Caco-2 cells; Ezetimibe 100 μM) | Change of β-sheets band area at ∼1637 and 1683 cm−1 vs untreated cells (Caco-2 cells; Ezetimibe 100 μM) | IC50 at 24 h [1] [µM] | Change of random coil structures at 1650 cm−1 vs untreated cells (Caco-2 cells; Ezetimibe 100 μM) | Change of band at 1081 cm−1 relative to control (Caco-2 cells)
– | O=C(O)/C=C/c1cccc(O)c1 [m-CA, m-coumaric acid] | 77.70 | decrease | didn't show any changes | – | – | –
2.94 | O=C1[C@H](CC[C@H](O)c2ccc(F)cc2)[C@@H](c2ccc(O)cc2)N1c1ccc(F)cc1 [EZ, ezetimibe, reference compound] | 96.60 | – | – | 228 | – | –
1.68 | O=C(/C=C/c1ccc(O)c(O)c1)O[C@H](Cc1ccc(O)c(O)c1)C(=O)O [RA, rosmarinic acid] | 85.65 | decrease | increase | – | increase | –
1.38 | O=C(/C=C/c1ccc(O)c(O)c1)O[C@@H]1C[C@](O)(C(=O)O)C[C@@H](O)[C@H]1O [ChA, chlorogenic acid] | 80.29 | decrease | – | – | – | increase
